{
  "source": "ChEMBL document CHEMBL1143847",
  "about": "“Competitive inhibitors of the CphA metallo-beta-lactamase from Aeromonas hydrophila” (Antimicrob Agents Chemother, 2007)",
  "proteins": {"B1": {"name": "Beta-lactamase (Aeromonas hydrophila), Q44079 (protein)", "chain": "MMKGWMKCGLAGAVVLMASFWGGSVRAAGMSLTQVSGPVYVVEDNYYVQENSMVYFGAKGVTVVGATWTPDTARELHKLIKRVSRQPVLEVINTNYHTDRAGGNAYWKSIGAKVVSTRQTRDLMKSDWAEIVAFTRKGLPEYPDLPLVLPNVVHEGDFTLQEGKLRAFYAGPAHTPDGIFVYFPDQQVLYGNCILKEKLGNLSFADVKAYPRTLERLKAMKLPIKTVVGGHDSPLHGPELIDHYEALIKAAPQS"}},
  "key": {"[1]": {"substrate": "C[C@@H](O)[C@H]1C(=O)N2C(C(=O)O)=C(SCCNC=N)C[C@H]12", "test": "Activity of Aeromonas hydrophila beta lactamase CphA at pH 7.0", "how_it_was_run": "(§1)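 Wild-type CphA kinetics with imipenem as substrate, measured in a mixed buffer adjusted to the stated pH with HCl or NaOH. The buffer held 40 mM sodium acetate, 20 mM each of cacodylate, MOPS, TAPS, CHES and CAPS, and 20 μg/ml BSA. Runs were at 30°C in thermostatted cells. Km and kcat came from initial rates. At pH 10 only kcat/Km was taken, because imipenem hydrolyses spontaneously.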"}, "[2]": {"substrate": "C[C@@H](O)[C@H]1C(=O)N2C(C(=O)O)=C(SCCNC=N)C[C@H]12", "test": "Activity of Aeromonas hydrophila beta lactamase CphA at pH 8.0", "how_it_was_run": "as §1"}, "[3]": {"substrate": "C[C@@H](O)[C@H]1C(=O)N2C(C(=O)O)=C(SCCNC=N)C[C@H]12", "test": "Activity of Aeromonas hydrophila beta lactamase CphA at pH 9.0", "how_it_was_run": "as §1"}},
  "data": [
    {"protein": "B1", "values": [
      {"measurement": "Km", "setting": "[1]", "result": 120, "unit": "µM"},
      {"measurement": "kcat", "setting": "[1]", "result": 210, "unit": "s⁻¹"},
      {"measurement": "Km", "setting": "[2]", "result": 83, "unit": "µM"},
      {"measurement": "kcat", "setting": "[2]", "result": 140, "unit": "s⁻¹"},
      {"measurement": "Km", "setting": "[3]", "result": 63, "unit": "µM"},
      {"measurement": "kcat", "setting": "[3]", "result": 49, "unit": "s⁻¹"}
    ]}
  ]
}
